The values that follow come from ChEMBL document CHEMBL1151206, “Glycosidase-inhibiting pyrrolidines and pyrrolizidines with a long side chain in Scilla peruviana” (J Nat Prod, 2004).

A short description of assay [1]: Inhibition of almond beta-glucosidase by spectrophotometry. Also noted: species or system Prunus dulcis. In a few lines: (§1)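 Commercial enzyme assayed with the matching p-nitrophenyl glycoside (2 mM) in a 1 mL reaction, at pH 5.0 for the C. saccharolyticum and almond beta-glucosidases, pH 6.8 for bovine liver beta-galactosidase and pH 6.8 for yeast alpha-glucosidase. The reaction was stopped with 2 mL of 400 mM Na2CO3 and released p-nitrophenol was read at 400 nm. IC50 was determined.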

The species entered for assay [2] is Rattus norvegicus. In words: Inhibition of rat epididymis beta-galactosidase at 1000 uM by spectrophotometry. In a few lines:
(§2)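 Enzyme source was rat epididymal fluid purified from epididymis, assayed at pH 5.2 with 2 mM of the relevant p-nitrophenyl glycoside in a 1 mL reaction. The reaction was stopped with 2 mL of 400 mM Na2CO3 and p-nitrophenol was measured at 400 nm.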

Assay [3] concerns the target Alpha-galactosidase (Coffea arabica) (UniProt Q42656). Description: Inhibition of coffee bean alpha-galactosidase at 1000 uM by spectrophotometry. In a few lines:
(§3)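 Commercial enzymes (P. decumbens alpha-L-rhamnosidase at pH 4.5, bovine epididymis alpha-L-fucosidase at pH 5.5, coffee bean alpha-galactosidase at pH 6.5) were incubated with 2 mM p-nitrophenyl glycoside in a 1 mL reaction. The reaction was stopped with 2 mL of 400 mM Na2CO3 and p-nitrophenol was read at 400 nm.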

The nature of assay [4]: Inhibition of yeast alpha-glucosidase by spectrophotometry. Also noted: species or system Saccharomyces cerevisiae. In a few lines:
as §1

Assay [5] concerns the target T1, Lysosomal acid glucosylceramidase (Homo sapiens, UniProt P04062).
T1 sequence (P04062 whole entry): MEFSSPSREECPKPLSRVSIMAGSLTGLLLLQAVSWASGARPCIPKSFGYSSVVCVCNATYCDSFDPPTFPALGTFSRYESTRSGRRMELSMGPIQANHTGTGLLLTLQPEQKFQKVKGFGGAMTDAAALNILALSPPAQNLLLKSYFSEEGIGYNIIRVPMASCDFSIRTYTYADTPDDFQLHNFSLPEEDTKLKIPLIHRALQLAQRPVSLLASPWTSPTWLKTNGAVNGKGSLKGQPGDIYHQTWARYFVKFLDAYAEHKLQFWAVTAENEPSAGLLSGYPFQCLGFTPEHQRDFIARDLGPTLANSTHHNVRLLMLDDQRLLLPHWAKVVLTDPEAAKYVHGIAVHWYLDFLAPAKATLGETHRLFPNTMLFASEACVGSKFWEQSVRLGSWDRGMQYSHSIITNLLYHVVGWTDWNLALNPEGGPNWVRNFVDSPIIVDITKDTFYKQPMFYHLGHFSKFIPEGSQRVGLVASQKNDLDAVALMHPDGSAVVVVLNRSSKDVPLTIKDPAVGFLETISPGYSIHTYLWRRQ
Description: Inhibition of human placental beta-glucocerebrosidase by spectrophotometry. In a few lines:
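Human placental beta-glucocerebrosidase (Ceredase) was assayed at pH 5.5 with 2 mM p-nitrophenyl glycoside substrate in a 1 mL reaction. The reaction was stopped with 2 mL of 400 mM Na2CO3 and released p-nitrophenol was read at 400 nm.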

A further assay has as its target T2, Beta-galactosidase (Bos taurus, UniProt Q58D55).
T2 sequence (Q58D55 whole entry): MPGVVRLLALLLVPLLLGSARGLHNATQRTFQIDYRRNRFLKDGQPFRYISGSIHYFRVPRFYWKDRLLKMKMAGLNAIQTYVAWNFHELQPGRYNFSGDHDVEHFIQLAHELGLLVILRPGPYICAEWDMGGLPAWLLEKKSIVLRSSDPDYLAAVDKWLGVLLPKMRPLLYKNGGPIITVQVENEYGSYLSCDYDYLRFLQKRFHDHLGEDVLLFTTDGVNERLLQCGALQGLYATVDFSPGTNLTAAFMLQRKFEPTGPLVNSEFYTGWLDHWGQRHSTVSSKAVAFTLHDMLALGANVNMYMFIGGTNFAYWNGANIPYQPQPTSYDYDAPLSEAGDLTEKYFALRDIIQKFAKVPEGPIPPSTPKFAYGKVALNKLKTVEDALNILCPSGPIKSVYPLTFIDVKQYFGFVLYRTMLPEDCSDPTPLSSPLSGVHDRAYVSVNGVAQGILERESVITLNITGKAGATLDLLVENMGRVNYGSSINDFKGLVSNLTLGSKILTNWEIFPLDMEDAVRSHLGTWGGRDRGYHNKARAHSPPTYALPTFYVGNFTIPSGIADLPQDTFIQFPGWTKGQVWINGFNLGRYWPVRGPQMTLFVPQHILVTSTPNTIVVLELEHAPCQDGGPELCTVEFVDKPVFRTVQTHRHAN
Description: Inhibition of bovine liver beta-galactosidase by spectrophotometry. In a few lines:
as §1

Assay [6] has as its target T3, Tissue alpha-L-fucosidase (Bos taurus) (UniProt Q2KIM0).
T3 sequence (whole entry): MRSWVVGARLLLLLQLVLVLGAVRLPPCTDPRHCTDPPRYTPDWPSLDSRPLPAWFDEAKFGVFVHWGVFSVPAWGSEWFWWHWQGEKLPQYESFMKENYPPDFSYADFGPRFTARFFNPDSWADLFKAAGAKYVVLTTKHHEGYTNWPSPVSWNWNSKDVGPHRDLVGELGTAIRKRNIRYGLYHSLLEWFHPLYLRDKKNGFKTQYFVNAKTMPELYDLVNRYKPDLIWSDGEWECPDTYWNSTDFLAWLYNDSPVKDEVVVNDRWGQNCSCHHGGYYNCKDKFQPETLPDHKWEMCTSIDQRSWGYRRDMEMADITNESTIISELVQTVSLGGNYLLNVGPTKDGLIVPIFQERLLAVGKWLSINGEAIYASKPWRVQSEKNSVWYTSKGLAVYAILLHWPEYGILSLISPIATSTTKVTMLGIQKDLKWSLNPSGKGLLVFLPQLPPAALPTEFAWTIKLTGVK
In words: Inhibition of bovine epididymis alpha-L-fucosidase at 1000 uM by spectrophotometry. In a few lines:
as §3

Assay [7] in a line: Inhibition of Caldocellum saccharolyticum beta-glucosidase by spectrophotometry. Also on record: species or system Caldicellulosiruptor saccharolyticus. In a few lines:
as §1

A short description of assay [8]: Inhibition of rice alpha-glucosidase by spectrophotometry. Also on record: species or system Oryza sativa.
In another assay the target is T4, Beta-mannosidase (Rattus norvegicus, UniProt Q4FZV0).
T4 sequence (Q4FZV0 whole entry): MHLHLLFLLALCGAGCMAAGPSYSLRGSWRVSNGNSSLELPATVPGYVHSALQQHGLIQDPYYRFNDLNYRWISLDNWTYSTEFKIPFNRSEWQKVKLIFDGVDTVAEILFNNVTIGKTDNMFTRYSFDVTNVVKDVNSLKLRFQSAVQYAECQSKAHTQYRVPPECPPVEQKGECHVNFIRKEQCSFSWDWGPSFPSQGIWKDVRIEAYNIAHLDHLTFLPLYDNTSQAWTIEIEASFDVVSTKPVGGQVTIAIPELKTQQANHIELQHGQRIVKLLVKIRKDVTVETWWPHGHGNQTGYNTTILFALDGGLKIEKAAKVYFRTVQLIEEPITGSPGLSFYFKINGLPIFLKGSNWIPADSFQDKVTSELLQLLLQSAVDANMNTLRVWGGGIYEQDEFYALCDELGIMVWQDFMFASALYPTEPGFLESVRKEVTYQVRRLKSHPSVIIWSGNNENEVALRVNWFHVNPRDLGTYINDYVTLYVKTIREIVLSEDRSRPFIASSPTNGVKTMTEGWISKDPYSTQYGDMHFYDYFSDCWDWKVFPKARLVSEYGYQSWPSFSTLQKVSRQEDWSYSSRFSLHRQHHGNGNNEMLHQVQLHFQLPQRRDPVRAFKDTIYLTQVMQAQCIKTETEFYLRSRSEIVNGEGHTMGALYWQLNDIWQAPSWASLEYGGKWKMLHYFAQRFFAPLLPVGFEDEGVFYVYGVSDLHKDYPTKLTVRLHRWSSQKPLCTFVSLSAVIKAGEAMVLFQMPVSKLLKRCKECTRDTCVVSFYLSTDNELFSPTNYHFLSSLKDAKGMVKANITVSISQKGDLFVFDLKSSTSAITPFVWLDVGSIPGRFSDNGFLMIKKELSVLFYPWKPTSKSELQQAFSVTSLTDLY
In words: Inhibition of rat epididymis beta-mannosidase by spectrophotometry. In a few lines: as §2

In the next assay the test system is Penicillium decumbens. In words: Inhibition of Penicillium decumbens alpha-L-rhamnosidase at 1000 uM by spectrophotometry. In a few lines: as §3
The species entered for assay [9] is Rattus norvegicus. Description: Inhibition of rat epididymis alpha-mannosidase at 1000 uM by spectrophotometry. In a few lines: as §2
A short description of assay [10]: Inhibition of Penicillium decumbens alpha-L-rhamnosidase by spectrophotometry. In a few lines: (§4)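 Substrate was the matching p-nitrophenyl glycoside at 2 mM. Penicillium decumbens α-L-rhamnosidase was run at pH 4.5. α-Mannosidase came from purified rat epididymal fluid and was run at pH 5.2. Reactions were stopped with 400 mM Na2CO3, and released p-nitrophenol was read at 400 nm.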

The nature of assay [11]: Inhibition of rat epididymis alpha-mannosidase by spectrophotometry. In a few lines: as §4
The target of assay [12] is T5, Beta-mannosidase (Rattus norvegicus) (UniProt Q4FZV0).
T5 sequence (whole entry): T4 sequence (Q4FZV0 whole entry)
In words: Inhibition of rat epididymis beta-mannosidase at 1000 uM by spectrophotometry.

For assay [13], the target named is T6, Lysosomal acid glucosylceramidase (Homo sapiens) (UniProt P04062).
T6 sequence (whole entry): T1 sequence (P04062 whole entry)
Description: Inhibition of human placental beta-glucocerebrosidase at 1000 uM by spectrophotometry.

Sequence of Alpha-galactosidase (Coffea arabica) (Q42656 16-378 limits assumed): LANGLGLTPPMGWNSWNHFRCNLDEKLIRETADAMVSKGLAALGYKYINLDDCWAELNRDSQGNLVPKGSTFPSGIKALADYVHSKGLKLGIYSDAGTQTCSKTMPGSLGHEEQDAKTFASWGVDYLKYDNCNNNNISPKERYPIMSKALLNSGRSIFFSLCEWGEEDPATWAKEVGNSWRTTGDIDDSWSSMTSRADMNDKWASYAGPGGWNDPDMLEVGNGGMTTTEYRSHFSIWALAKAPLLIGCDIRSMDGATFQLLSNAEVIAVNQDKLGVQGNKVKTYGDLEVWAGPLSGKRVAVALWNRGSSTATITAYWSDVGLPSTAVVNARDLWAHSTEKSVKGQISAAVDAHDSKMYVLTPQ

Take `OCC(O)CCCCC(O)CC(O)CCC[C@@H](O)[C@H]1N[C@H](CO)[C@@H](O)[C@@H]1O` (some centres undefined): the 50% inhibitory concentration (IC50) in assay [1] was 6.6 µM; in assay [4], 220 µM; in assay [5], 970 µM; at Beta-galactosidase it was 0.09 µM; in assay [7], 0.08 µM; in assay [8], 265 µM. At Beta-mannosidase, this compound registered an IC50 of 9.3 µM. Further, the inhibition (in the assay filed under Rattus norvegicus [2]; in assay [3]; in assay [6]; in the assay with Penicillium decumbens; in the assay filed under Rattus norvegicus [9]) was below 50% in each case.
With `CC(O)CC(O)[C@@H]1CC[C@@H]2[C@H](O)[C@H](O)[C@@H](CO)N21` (some centres undefined), the IC50 in [1] amounted to 9.5 µM; in [10], 180 µM; in assay [11] it was 680 µM; in assay [4], 3.6 µM; against Beta-galactosidase, 830 µM; in [7] it was 5.1 µM. In [8], this compound had an IC50 of 300 µM. Moreover, the inhibition (in the assay filed under Rattus norvegicus [2]; in assay [3]; in assay [12]; in assay [6]; in [13]) was below 50% throughout.

By IC50 is commonly meant the concentration that inhibits the measured activity by half. Read a low IC50 as greater potency. One may read the inhibition as the share of the control response that was lost under treatment. A high value points to strong suppression.
